Assay outcomes as filed in PubChem BioAssay.
Compounds with a hit are over-represented: about 1.9% of the library has one in this group of screens.
CHRM5 agonist – agonists of human muscarinic M5 receptor (CHRM5). activation, % at 3 µM. CHO-K1 hM5 cells, Fluo-8 calcium fluorescence; 0% DMSO wells, 100% maximal acetylcholine response. AID 624037. 360,000 compounds, 0.19% hits. P08912;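 active = activation above the run's mean over test compounds plus 3 SD, cut at about 23% in these data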;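 also: signal is peak over basal fluorescence ratio across the kinetic read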
M4 PAM – potentiates acetylcholine response at human M4 receptor | 360,000 compounds, 0.4% hits | activation, % at 3 µM | P08173 | CHO-K1 hM4/Gqi5, Fluo-8 calcium fluorescence, ACh EC20; 0% = ACh EC20, 100% = maximal ACh;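 active = activation above its plate's cutoff, the mean activation of sample wells plus 3 SD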
Target sequence (P08173 whole entry, looked up): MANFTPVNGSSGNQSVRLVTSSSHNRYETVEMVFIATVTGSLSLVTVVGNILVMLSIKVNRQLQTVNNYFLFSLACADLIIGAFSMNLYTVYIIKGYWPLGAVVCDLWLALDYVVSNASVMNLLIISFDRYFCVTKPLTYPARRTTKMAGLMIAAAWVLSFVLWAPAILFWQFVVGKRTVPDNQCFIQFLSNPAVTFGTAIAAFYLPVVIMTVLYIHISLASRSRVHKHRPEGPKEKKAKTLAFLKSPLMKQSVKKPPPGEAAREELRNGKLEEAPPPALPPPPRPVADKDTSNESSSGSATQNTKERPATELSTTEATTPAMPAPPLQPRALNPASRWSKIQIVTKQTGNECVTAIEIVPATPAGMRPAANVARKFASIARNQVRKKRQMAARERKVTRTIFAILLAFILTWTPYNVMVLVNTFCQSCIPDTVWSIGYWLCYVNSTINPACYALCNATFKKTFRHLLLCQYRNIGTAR
CHRM4 agonist – agonists of human muscarinic M4 receptor (CHRM4) | activation, % at 3 µM | 360,000 compounds, 0.14% hits | P08173 | AID 624127 | CHO-K1 hM4/Gqi5, Fluo-8 calcium fluorescence; vehicle 0%, full acetylcholine response 100%;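 active = activation above the run mean over all test wells plus 3 SD, cut at about 32% in these data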;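 also: peak over basal fluorescence ratio per well then scaled between controls; 0% = DMSO wells and 100% = acetylcholine at EC100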
M4 antag – antagonists of human muscarinic M4 receptor (CHRM4); CHO-hM4 cells, ACh EC80, Fluo-8 calcium fluorescence; inhibition, % at 3 µM; 360,000 compounds, 0.73% hits;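 active = inhibition above its plate's cutoff, the mean inhibition of sample wells plus 3 SD, cut at about 27% in these data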;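 also: 0% = acetylcholine EC80 with DMSO and 100% = DMSO without agonist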
CHRM5 PAM – potentiates acetylcholine response at human M5 receptor; P08912; CHO-K1 hM5, Fluo-8 calcium, ACh EC20 PAM; 0% = ACh EC20, 100% = ACh EC100; activation, % at 3 µM; 360,000 compounds, 0.3% hits; AID 624038;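 active = activation above the run cutoff, the mean activation of all test compounds plus 3 SD, cut at about 18% in these data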
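Assay system: CHO-K1 hM5 cells. Also added: acetylcholine at EC20 concentration, added after compound. Dosing: 3 µM, single dose. Times: compound preincubation 140 s before EC20 acetylcholine addition. Signal: Fluo-8 calcium fluorescence. Measure: % activation relative to EC20 and EC100 ACh responses. Repeats: singlicate, one well per test compound.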
M5 antag – CHRM5 antagonism in calcium assay; P08912; CHO-hM5 cells, Fluo-8 calcium fluorescence, ACh EC80; inhibition, % at 3 µM; 360,000 compounds, 0.59% hits;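 active = inhibition above a per-plate cutoff, the mean of that plate's test compounds plus 3 SD, cut at about 27% in these data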;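 also: 0% = acetylcholine EC80 with DMSO and 100% = DMSO without agonist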
An asterisk follows results filed as active.

SMILES	CHRM5 agonist	M4 PAM	CHRM4 agonist	M4 antag	CHRM5 PAM	M5 antag
Cc1ccc(C(OCC(C)(C)C[N+](C)(C)C)c2ccccc2)cc1 (stereo not drawn)	-11	-21	2	52*	-21	94*
O=C(CCl)NC(Cc1ccccc1)C(=O)OCC(=O)c1ccc(-c2ccccc2)cc1 (stereo not drawn)	-8	-11	9	27*	-35	14
CC1=CC2(O)OCCN(CCO)C2=CC1=O (stereo not drawn)	1	9	0	3	-12	28*
CCCN(C1CCS(=O)(=O)C1)S(=O)(=O)c1cc(OC)ccc1OC (stereo not drawn)	2	9	1	4	13	-2
CC1(c2nnc(-c3cccc(Cl)c3)o2)CC(c2cccnc2)=NO1 (stereo not drawn)	2	4	3	0	4	1
CCCCOC(=O)C1CN(c2ccccc2)N=C1C(C)=O (stereo not drawn)	-9	-1	1	-18	-11	10
CC(C)Oc1cccc(NC(=O)c2cnccc2C(F)(F)F)c1	0	-8	0	0	-1	5
COc1ccc(-c2nnc(SCC(=O)Nc3ccc(C(=O)O)cc3)n2-c2ccc(Cl)cc2)cc1	-1	13*	0	-9	-3	0
CCc1nnc(NC(=O)c2ccncc2)s1	-4	18*	0	-5	20*	-7
COc1ccc(S(=O)(=O)N2CCN(CC3CC=CCC3)CC2)cc1 (stereo not drawn)	-7	-11	1	5	0	11
Cc1cccc2c(SCC(N)=O)nc(-c3ccccc3)nc12	2	-1	0	-2	11	2
CC1CCCN(c2ccc(C(=O)OCn3nnc4ccccc4c3=O)cc2[N+](=O)[O-])C1 (stereo not drawn)	0	0	1	4	-1	7
CC(C)c1ccc(S(=O)(=O)Nc2ccc(SC(F)F)cc2)cc1	-5	-14	6	28*	-14	1
COc1ccc(CNC(=O)[C@@H]2CC=C[C@@H]3CCN(Cc4ccc(Cl)c(Cl)c4)C(=O)[C@@H]32)cc1	1	10	5	-6	-4	9
COc1cc(/C=C(/NC(=O)c2ccccc2)C(=O)N2CCOCC2)c([N+](=O)[O-])cc1OC	-2	-1	1	8	-6	29*
CN1CCS/C1=C/C=C1/SC(=S)N(Cc2ccccc2)C1=O	16	-7	9	21	-4	13
COc1ccc2nc3ccccc3nc2c1NC(=O)c1ccccc1Cl	0	-10	7	3	-14	28*
CCCC(c1nnnn1Cc1ccco1)N1CCN(C(=O)c2ccco2)CC1 (stereo not drawn)	-8	20*	1	-12	1	-14
Cc1ccc(S(=O)(=O)Nc2cccc3cccnc23)cc1	-3	-5	3	32*	-5	18
COc1cccc2cc(C(=O)NCc3ccccn3)c(=O)oc12	-2	22*	2	-1	1	-2
COc1cccc(NC(=O)COC(=O)c2ccc(F)cc2F)c1	2	-3	2	3	2	-1
Cc1cc(C)n(-c2nc3c(c(=O)[nH]c(=O)n3C)n2CC(O)COc2ccc(Cl)cc2Cl)n1 (stereo not drawn)	-10	-1	0	-11	22*	-2
CCN(CC)S(=O)(=O)c1ccc(C(=O)Nc2c3c(nn2C(C)(C)C)CS(=O)(=O)C3)cc1	-2	10	2	27*	2	-1
COCCn1c(-c2ccc(OC)cc2)nc2ccccc21	-10	1	1	3	3	1
COC(=O)c1ccc2nc(-c3ccc(F)cc3)c(Cc3cccc(Cl)c3)n2c1	-5	-13	2	35*	-24	77*
O=S(=O)(/N=S1/CC=CCN1S(=O)(=O)c1ccccc1)c1ccccc1 (stereo not drawn)	26*	-7	22	16	3	6
O=C(Nc1nc2ccc(F)cc2s1)C1CCN(S(=O)(=O)c2cc([N+](=O)[O-])ccc2Cl)CC1	-2	-6	10	27*	-18	44*
COCCNC(=O)CCC1CCN(Cc2ccc(-c3ccccc3)cc2)CC1	-24	-16	1	57*	-29	7
CC(Oc1ccc(Cl)cc1)C(=O)Nc1cccc(S(=O)(=O)N2CCCC2)c1 (stereo not drawn)	0	3	1	-17	-2	-2
Nc1ccc(OCc2ccccc2)cc1	1	0	0	-5	-4	6
